The source made the active and inactive calls. No cut-off for these calls is given here.
What was measured:
[1] = Inhibition of Vpu ion channel in HIV1 98IN017 in human MDM assessed as inhibition of vrius release; design: species or system Human immunodeficiency virus 1
[2] = test system: MDM; test: Inhibition of Vpu ion channel in 0.05 MOI HIV1 Ba-L chronically infected in 10-14 days differentiated human MDM cells assessed as viral inhibition after 1 day relative to control; format: cell-based; conditions: Human immunodeficiency virus 1
Summary of the method: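 Chronic infection model: MDM were incubated with HIV-1 Ba-L for 3 h and left 7 days unwashed, then washed three times and given a single 10 μM dose (DMSO control). Supernatants were sampled routinely for RT activity. In the washout arm, compound was removed and cells kept drug-free for an additional 20 days.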

[3] = test system: PBMC; test: Inhibition of Vpu ion channel in 0.05 MOI HIV1 NL4-3 infected in human PBMC cells assessed as viral inhibition measured after 7 days by […]; conditions: Human immunodeficiency virus 1
[4] = target: Protease (Human immunodeficiency virus 1) (UniProt Q9YQ12); test: Inhibition of HIV1 protease assessed as substrate cleavage by cell free assay
Chain of Protease (Human immunodeficiency virus 1) (Q9YQ12 as listed by the source): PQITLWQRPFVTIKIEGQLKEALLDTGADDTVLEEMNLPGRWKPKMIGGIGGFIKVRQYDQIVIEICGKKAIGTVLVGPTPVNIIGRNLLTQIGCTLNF
Summary of the method: (§1)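 Cell-free fluorometric protease assay: compound (1–100 μM) was premixed with 2 μM quenched HIV-1 protease substrate 1. Background fluorescence (ex 340/em 490 nm) was read every 5 s for 5 min. HIV-1 protease was then added at 1.5% and cleavage followed for a further 5 min. LPV and EFV served as controls.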

[5] = target: Protease (Human immunodeficiency virus 1) (UniProt Q9YQ12); test: Inhibition of HIV1 protease assessed as substrate cleavage at 100 uM by cell free assay; summary of the method: as §1
[6] = Selectivity index, ratio of TC50 for human MDM cells to EC50 for HIV1 G-92NG003-G3 infected in human MDM cells; format: toxicity, cell-based; conditions: read-out: Selectivity Index
[7] = test system: Human immunodeficiency virus 1; test: Inhibition of HIV1 Vpu ion channel activity
Summary of the method: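 Planar lipid bilayer of POPE:POPC (50:50) in n-decane, with 50 mM KCl in 10 mM MES […] in both chambers. Synthetic Vpu peptide (150 ng) was added to cis and trans sides with stirring. K+ current appeared at −100 mV and was recorded at −40 mV, filtered at 1 kHz. Mean currents were taken over 10–30 s before and after compound (40 μM).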

[8] = Selectivity index, ratio of TC50 for human MDM cells to EC50 for HIV1 MDR3761 infected in human MDM cells; format: toxicity, cell-based; conditions: read-out: Selectivity Index
[9] = test system: MDM; test: Inhibition of Vpu ion channel in 0.001 MOI HIV1 Ba-L infected in 10 days differentiated human MDM cells assessed as viral inhibition by TZM-bl infectivity assay; format: cell-based; conditions: Human immunodeficiency virus 1
Summary of the method: (§2)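 MDM differentiated for 7, 10 or 14 days were infected with HIV-1 Ba-L across a range of MOIs, washed three times with PBS and cultured 7 days with 10 μM compound or equal-volume DMSO. On day 7 postinfection, supernatant RT activity was measured (and infectivity on TZM-bl cells). Cell lysates went to real-time PCR for LTR-gag DNA, normalised to albumin copies.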

[10] = test system: MDM; test: Inhibition of Vpu ion channel in 0.001 to 3 MOI HIV1 Ba-L infected in 7-14 days differentiated human MDM cells assessed as virus inhibition rate measured after 7 days; format: cell-based; conditions: Human immunodeficiency virus 1; summary of the method: as §2
[11] = test system: MT2; test: Inhibition of Vpu ion channel in 0.05 MOI HIV1 NL4-3 infected in MT2 cells assessed as viral inhibition measured at 10 uM after 7 days by […]; conditions: Human immunodeficiency virus 1
[12] = Cytotoxicity against human TZM-bl cells assessed as cell viability up to 20 uM by MTT assay; format: cell-based
[13] = test system: MDM; test: Inhibition of Vpu ion channel in 0.001 to 0.01 MOI HIV1 Ba-L infected in 10 days differentiated human MDM cells assessed as viral inhibition by RT assay; format: cell-based; conditions: Human immunodeficiency virus 1; summary of the method: as §2

Question: Which results are given for `Cn1cc(-c2cccc3cc(C(=O)NC(=N)N)ccc23)cn1`?
Answer: EC50 [1]: 42.2 µM; inhibition [2]: 60.7%; inhibition [3]: 95.8%; Activity [4]: inactive; Activity [5]: inactive; selectivity ratio [6]: 131; Activity [7]: 40 µM; selectivity ratio [8]: 39.3; inhibition [9]: 98.1%; Activity [10]: Active; inhibition [11]: 24%; Activity [12]: Non-toxic; inhibition [13]: 82%
